Data taken from ChEMBL document CHEMBL3352187, “Design, synthesis and molecular docking study of novel quinoxalin-2(1H)-ones as anti-tumor active agents with inhibition of tyrosine kinase receptor and studying their cyclooxygenase-2 activity” (Eur J Med Chem, 2014).
pIC50: −log10 of the molar value.

Tests used:
MCF7 [1] = test: Cytotoxicity against human MCF7 cells after 48 hrs by sulforhodamine B assay; type: functional, cell-based; conditions: MCF7, 48 h
Outline: (§1)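 Cells seeded at 10^4 per well, left 24 h to attach, then exposed to 0, 12.5, 25, 50 […] as printed, triplicate wells per dose, 48 h at 37 °C, 5% CO2. Fixed, stained with sulforhodamine B, excess dye removed with acetic acid, bound dye taken up in Tris EDTA and read on an ELISA reader. IC50 from survival curve of surviving fraction against concentration.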

[2] = biological target: T1, Prostaglandin G/H synthase 1 (Ovis aries, UniProt P05979); test: Inhibition of ovine COX1 assessed as reduction in PGH2 production using arachidonic acid substrate by enzyme immunoassay
T1 sequence (P05979 whole entry): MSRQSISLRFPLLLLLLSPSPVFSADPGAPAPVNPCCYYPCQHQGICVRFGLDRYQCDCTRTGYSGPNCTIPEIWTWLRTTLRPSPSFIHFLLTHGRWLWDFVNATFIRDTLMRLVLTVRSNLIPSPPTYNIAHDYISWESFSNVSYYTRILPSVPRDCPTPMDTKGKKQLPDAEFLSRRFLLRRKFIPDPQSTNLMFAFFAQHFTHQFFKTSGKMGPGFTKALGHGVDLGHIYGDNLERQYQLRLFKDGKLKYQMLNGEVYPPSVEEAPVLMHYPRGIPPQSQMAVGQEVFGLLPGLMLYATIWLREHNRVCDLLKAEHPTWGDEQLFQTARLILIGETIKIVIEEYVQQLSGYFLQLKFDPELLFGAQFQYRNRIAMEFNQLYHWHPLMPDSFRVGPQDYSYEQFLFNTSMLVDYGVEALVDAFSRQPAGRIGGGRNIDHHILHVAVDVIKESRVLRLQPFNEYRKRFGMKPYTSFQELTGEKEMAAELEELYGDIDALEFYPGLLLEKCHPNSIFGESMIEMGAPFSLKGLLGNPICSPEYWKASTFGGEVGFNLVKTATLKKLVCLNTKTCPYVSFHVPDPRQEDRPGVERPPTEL
Outline: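 Ovine COX-1 with heme in 0.1 M Tris-HCl pH 8.0 containing 5 mM EDTA and 2 mM phenol. Test compound given at […] final, from DMSO stock. Preincubated 5 min at 37 °C, then arachidonic acid added; stopped with 1 M HCl after 2 min. PGH2 reduced to PGF2a by stannous chloride, measured by competitive EIA at 410 nm. IC50 from concentration-inhibition curve, duplicate determinations.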

HepG2 [3] = test: Inhibition of protein tyrosine kinase in human HepG2 cells assessed as change in TRK level at cytotoxic IC50 level incubated for 24 hrs by ELISA method; type: cell-based; design: scale not given: the % may be the effect or the level left
Outline: (§2)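 Cells kept in DMEM with 10% heat-inactivated fetal calf serum plus penicillin/streptomycin at 37 °C, 5% CO2. […] Cells homogenized in saline. TRK measured by double-antibody sandwich ELISA, OD 450 nm, read against a standard curve in triplicate. Percent inhibition relative to DMSO-treated control cells.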

HepG2 [4] = test: Cytotoxicity against human HepG2 cells after 48 hrs by sulforhodamine B assay; type: functional, cell-based; conditions: HepG2, 48 h; outline: as §1
MCF7 [5] = test: Inhibition of protein tyrosine kinase in human MCF7 cells assessed as change in TRK level at cytotoxic IC50 level incubated for 24 hrs by ELISA method; type: cell-based; design: scale not given: the % may be the effect or the level left; outline: as §2

Compound | pIC50 (MCF7 [1]) | pIC50 [2] | Activity (HepG2 [3]) | pIC50 (HepG2 [4]) | Activity (MCF7 [5])
CC(=O)N1CCN(c2c(/C=N/Nc3nc4ccccc4nc3O)c(C)nn2-c2ccccc2)CC1 | 4.74 | < 4.30 | 80% | 4.96 | –
Cc1nn(-c2ccccc2)c(SCC(=O)O)c1/C=N/Nc1nc2ccccc2nc1O | 4.47 | – | 22% | 4.39 | 4%
Cc1nn(-c2ccccc2)c(N2CCOCC2)c1/C=N/Nc1nc2ccccc2nc1O | 5.03 | < 4.30 | 84% | 4.96 | 85%
Cc1nn(-c2ccccc2)c(N2CCCCC2)c1/C=N/Nc1nc2ccccc2nc1O | 4.89 | < 4.30 | 75% | 4.74 | 74%
Cc1nn(-c2ccccc2)c(N(C)C)c1/C=N/Nc1nc2ccccc2nc1O | 4.74 | < 4.30 | 73% | 4.50 | 62%
Cc1nn(-c2ccccc2)c(Cl)c1/C=N/Nc1nc2ccccc2[nH]c1=O | 4.60 | < 4.30 | 79% | 4.71 | 34%
Cc1nn(-c2ccccc2)c(SCCO)c1/C=N/Nc1nc2ccccc2nc1O | 4.95 | – | 78% | 4.63 | 82%
Cc1nn(-c2ccccc2)c(N2CCNCC2)c1/C=N/Nc1nc2ccccc2nc1O | 4.79 | < 4.30 | 20% | 4.42 | 66%
Cc1nn(-c2ccccc2)c(N2CCN(C)CC2)c1/C=N/Nc1nc2ccccc2nc1O | 5.00 | < 4.30 | 83% | 4.94 | 83%
Cc1nn(-c2ccccc2)c(N2CCN(S(=O)(=O)c3ccccc3)CC2)c1/C=N/Nc1nc2ccccc2nc1O | 4.58 | – | 19% | 4.55 | 12%
Cc1nn(-c2ccc([N+](=O)[O-])cc2)c(Cl)c1/C=N/Nc1nc2ccccc2[nH]c1=O | 4.68 | – | 39% | 4.47 | 40%
Cc1nn(-c2ccccc2)c(N2CCN(S(=O)(=O)c3ccccc3[N+](=O)[O-])CC2)c1/C=N/Nc1nc2ccccc2nc1O | 4.84 | – | 13% | 4.49 | 37%
Cc1nn(-c2ccccc2)c(OC2CCCC2)c1/C=N/Nc1nc2ccccc2nc1O | 4.50 | < 4.30 | 40% | 4.44 | 16.5%
